# pEC50, pIC50: −log10 of the molar value.
# Legend:
# [1] = In vitro for cytotoxicity in MT-4 lymphocytes in the absence of HIV infection; format: cell-based, MT4; conditions: human
# Procedure, shortened: (§1)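 Uninfected MT-4 lymphocytes were cultured with compound. CC50 is the concentration at which 50% of cells remain viable.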
# [2] = test system: Human immunodeficiency virus 1; test: Compound was tested in vitro for inhibition of cytopathic effect of HIV-1 3B in MT-4 lymphocytes; format: functional, organism-based
# Procedure, shortened: (§2)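 MT-4 lymphocytes were infected with HIV-1 3B at an MOI of either 0.001 or 0.032 tissue culture infective dose per cell. EC50 is the concentration preventing 50% of viral cytopathic effect, from a single triplicate assay. No effect means no activity up to 100 μM or up to the cytotoxic concentration.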
# [3] = molecular target: Human immunodeficiency virus type 1 protease (Human immunodeficiency virus 1, UniProt Q72874); test: Inhibition of purified recombinant HIV-1 protease in a fluorogenic assay
# Procedure, shortened: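 Purified recombinant HIV-1 protease, with cleavage of the fluorogenic substrate DABCYL-[…]-Pro-Ile-Val-Gln-EDANS as read-out. Value is the inhibitor concentration giving 50% inhibition of protease activity.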
# [4] = Estimated solubility (buffer pH 7.4); format: ADME; conditions: read-out: S
# Procedure, shortened: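 Solubility was estimated in pH 7.4 phosphate buffer.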
# MT4 = test: In vitro for cytotoxicity in MT-4 lymphocytes in the absence of HIV infection.; format: functional; conditions: Homo sapiens; procedure, shortened: as §1
# [5] = test system: Human immunodeficiency virus 1; test: In vitro for inhibition of cytopathic effect of HIV-1 3B in MT-4 lymphocytes.; format: functional, organism-based; procedure, shortened: as §2
Compound,CC50 [1] [µM],pEC50 [2],pIC50 [3],solubility [4] [µg/mL],CC50 (MT4) [µM],pEC50 [5]
CC(C)[C@H](NC(=O)CCc1cccnc1)C(=O)N[C@@H](Cc1ccccc1)C(O)[C@H](Cc1ccccc1)NC(=O)[C@H](NC(=O)CCc1cccnc1)C(C)C (stereo partly specified),55,5.00,7.66,–,–,–
CC(C)[C@H](NC(=O)OCc1ccncc1)C(=O)N[C@@H](Cc1ccccc1)[C@H](O)[C@H](O)[C@H](Cc1ccccc1)NC(=O)[C@H](NC(=O)OCc1ccncc1)C(C)C,–,–,8.64,0.62,> 100,6.22
CC(C)[C@H](NC(=O)OCc1ccccn1)C(=O)N[C@@H](Cc1ccccc1)[C@@H](O)[C@H](Cc1ccccc1)NC(=O)[C@H](NC(=O)OCc1ccccc1)C(C)C,–,–,8.52,0.6,> 100,5.66
CC(C)[C@H](NC(=O)CCN1CCOCC1)C(=O)N[C@@H](Cc1ccccc1)[C@@H](O)[C@@H](O)[C@H](Cc1ccccc1)NC(=O)[C@H](NC(=O)CCN1CCOCC1)C(C)C,–,–,7.64,> 1050,> 100,4.28
CC(C)[C@H](NS(=O)(=O)CCc1ccccn1)C(=O)N[C@@H](Cc1ccccc1)[C@@H](O)[C@@H](O)[C@H](Cc1ccccc1)NC(=O)[C@H](NS(=O)(=O)CCc1ccccn1)C(C)C,> 100,5.70,> 9.00,26,–,–
CC(C)[C@H](NS(=O)(=O)CCc1ccncc1)C(=O)N[C@@H](Cc1ccccc1)[C@H](O)[C@H](O)[C@H](Cc1ccccc1)NC(=O)[C@H](NS(=O)(=O)CCc1ccncc1)C(C)C,> 100,4.72,7.89,55,–,–
CC(C)[C@H](NC(=O)OCCN1CCOCC1)C(=O)N[C@@H](Cc1ccccc1)[C@@H](O)[C@H](Cc1ccccc1)NC(=O)[C@H](NC(=O)OCc1ccccc1)C(C)C,> 100,5.16,8.05,6.8,–,–
CC(C)[C@H](NS(=O)(=O)CCc1ccccn1)C(=O)N[C@@H](Cc1ccccc1)[C@H](O)[C@H](O)[C@H](Cc1ccccc1)NC(=O)[C@H](NS(=O)(=O)CCc1ccccn1)C(C)C,> 100,5.74,8.80,0.047,–,–
CC(C)[C@H](NC(=O)N(C)Cc1ccccn1)C(=O)N[C@@H](Cc1ccccc1)[C@@H](O)[C@@H](O)[C@H](Cc1ccccc1)NC(=O)[C@H](NC(=O)N(C)Cc1ccccn1)C(C)C,–,–,8.78,225,> 100,5.82
CC(C)[C@H](NC(=O)/C=C/c1cccnc1)C(=O)N[C@@H](Cc1ccccc1)C(O)[C@H](Cc1ccccc1)NC(=O)[C@H](NC(=O)/C=C/c1cccnc1)C(C)C (stereo partly specified),–,–,8.66,4.9,> 100,5.55
CC(C)[C@H](NC(=O)OCc1cccnc1)C(=O)N[C@@H](Cc1ccccc1)[C@@H](O)[C@H](Cc1ccccc1)NC(=O)[C@H](NC(=O)OCc1ccccc1)C(C)C,–,–,8.40,0.9,> 100,5.55
CC(C)[C@H](NC(=O)N(C)Cc1cscn1)C(=O)N[C@@H](Cc1ccccc1)[C@H](O)[C@H](O)[C@H](Cc1ccccc1)NC(=O)[C@H](NC(=O)N(C)Cc1cscn1)C(C)C,–,–,> 9.00,6.5,> 100,6.30
CC(C)[C@H](NC(=O)N(C)Cc1cscn1)C(=O)N[C@@H](Cc1ccccc1)[C@@H](O)[C@H](O)[C@H](Cc1ccccc1)NC(=O)[C@H](NC(=O)N(C)Cc1cscn1)C(C)C,–,–,> 9.00,159,> 100,6.72
CC(C)[C@H](NC(=O)N(C)CCc1ccccn1)C(=O)N[C@@H](Cc1ccccc1)[C@H](O)[C@H](O)[C@H](Cc1ccccc1)NC(=O)[C@H](NC(=O)N(C)CCc1ccccn1)C(C)C,–,–,7.51,86,95,4.92
CC(C)[C@H](NC(=O)N(C)Cc1cscn1)C(=O)N[C@@H](Cc1ccccc1)[C@H](O)[C@@H](O)[C@H](Cc1ccccc1)NC(=O)[C@H](NC(=O)N(C)Cc1csc(N)n1)C(C)C,> 100,5.82,> 9.00,331,–,–
CC(C)[C@H](NC(=O)N1CCN(Cc2ccccc2)CC1)C(=O)N[C@@H](Cc1ccccc1)[C@@H](O)[C@@H](O)[C@H](Cc1ccccc1)NC(=O)[C@H](NC(=O)N1CCN(Cc2ccccc2)CC1)C(C)C,17,5.37,8.11,9,–,–
CC(C)[C@H](NC(=O)N1CCN(c2ccccc2)CC1)C(=O)N[C@@H](Cc1ccccc1)[C@@H](O)[C@@H](O)[C@H](Cc1ccccc1)NC(=O)[C@H](NC(=O)N1CCN(c2ccccc2)CC1)C(C)C,18,5.77,8.85,1,–,–

Compound,CC50 [1] [µM],pEC50 [2],pIC50 [3],solubility [4] [µg/mL],CC50 (MT4) [µM],pEC50 [5]
CC(C)[C@H](NS(=O)(=O)CCc1ccccn1)C(=O)N[C@@H](Cc1ccccc1)[C@@H](O)[C@H](O)[C@H](Cc1ccccc1)NC(=O)[C@H](NS(=O)(=O)CCc1ccccn1)C(C)C,> 100,5.82,> 9.00,–,–,–
CC(C)[C@H](NC(=O)OCc1ccncc1)C(=O)N[C@@H](Cc1ccccc1)[C@@H](O)[C@@H](O)[C@H](Cc1ccccc1)NC(=O)[C@H](NC(=O)OCc1ccncc1)C(C)C,–,–,8.77,55,> 100,6.21
CC(C)[C@H](NC(=O)N(C)Cc1nccs1)C(=O)N[C@@H](Cc1ccccc1)[C@H](O)[C@H](O)[C@H](Cc1ccccc1)NC(=O)[C@H](NC(=O)N(C)Cc1nccs1)C(C)C,–,–,> 9.00,57,> 100,6.41
CC(C)[C@H](NS(=O)(=O)CCc1ccncc1)C(=O)N[C@@H](Cc1ccccc1)[C@@H](O)[C@H](O)[C@H](Cc1ccccc1)NC(=O)[C@H](NS(=O)(=O)CCc1ccncc1)C(C)C,> 100,4.80,7.62,32,–,–
CC(C)[C@H](NC(=O)N1CCOCC1)C(=O)N[C@@H](Cc1ccccc1)[C@H](O)[C@H](O)[C@H](Cc1ccccc1)NC(=O)[C@H](NC(=O)N1CCOCC1)C(C)C,> 100,4.06,7.37,–,–,–
CC(C)[C@H](NC(=O)N(C)Cc1nccs1)C(=O)N[C@@H](Cc1ccccc1)[C@H](O)[C@@H](O)[C@H](Cc1ccccc1)NC(=O)[C@H](NC(=O)N(C)Cc1csc(N)n1)C(C)C,> 100,5.80,> 9.00,196,–,–
CC(C)[C@H](NC(=O)N(C)Cc1nccs1)C(=O)N[C@@H](Cc1ccccc1)[C@@H](O)[C@H](O)[C@H](Cc1ccccc1)NC(=O)[C@H](NC(=O)N(C)Cc1nccs1)C(C)C,–,–,> 9.00,101,> 100,6.41
CC(C)[C@H](NC(=O)N(C)Cc1ccccn1)C(=O)N[C@@H](Cc1ccccc1)[C@H](O)[C@@H](O)[C@H](Cc1ccccc1)NC(=O)[C@H](NC(=O)N(C)Cc1cscn1)C(C)C,–,–,> 9.00,1,> 100,6.70
CC(C)[C@H](NC(=O)N(C)Cc1cscn1)C(=O)N[C@@H](Cc1ccccc1)[C@@H](O)[C@@H](O)[C@H](Cc1ccccc1)NC(=O)[C@H](NC(=O)N(C)Cc1cscn1)C(C)C,–,–,> 9.00,286,> 100,6.20
CC(C)[C@H](NC(=O)c1ccc2ccccc2n1)C(=O)N[C@@H](Cc1ccccc1)C(O)[C@H](Cc1ccccc1)NC(=O)[C@H](NC(=O)c1ccc2ccccc2n1)C(C)C (stereo partly specified),–,–,8.80,0.23,> 100,5.68
CC(C)[C@H](NC(=O)CCc1cccnc1)C(=O)N[C@@H](Cc1ccccc1)[C@@H](O)[C@@H](O)[C@H](Cc1ccccc1)NC(=O)[C@H](NC(=O)CCc1cccnc1)C(C)C,> 100,5.02,8.82,–,–,–
CC(C)[C@H](NC(=O)N(C)Cc1ccccn1)C(=O)N[C@@H](Cc1ccccc1)[C@H](O)[C@@H](O)[C@H](Cc1ccccc1)NC(=O)[C@H](NC(=O)N(C)Cc1csc(N)n1)C(C)C,–,–,> 9.00,386,> 100,6.25
CC(C)[C@H](NC(=O)N1CCN(Cc2ccccc2)CC1)C(=O)N[C@@H](Cc1ccccc1)[C@H](O)[C@H](O)[C@H](Cc1ccccc1)NC(=O)[C@H](NC(=O)N1CCN(Cc2ccccc2)CC1)C(C)C,> 100,5.03,8.05,1.7,–,–
CC(C)[C@H](NC(=O)OCc1ccccn1)C(=O)N[C@@H](Cc1ccccc1)[C@@H](O)[C@H](O)[C@H](Cc1ccccc1)NC(=O)[C@H](NC(=O)OCc1ccccn1)C(C)C,–,–,> 9.00,2.4,> 100,7.22
CC(C)[C@H](NC(=O)CCc1ccccn1)C(=O)N[C@@H](Cc1ccccc1)C(O)[C@H](Cc1ccccc1)NC(=O)[C@H](NC(=O)CCc1ccccn1)C(C)C (stereo partly specified),> 100,5.66,7.92,–,–,–
CC(C)[C@H](NC(=O)N(C)Cc1nccs1)C(=O)N[C@@H](Cc1ccccc1)[C@@H](O)[C@@H](O)[C@H](Cc1ccccc1)NC(=O)[C@H](NC(=O)N(C)Cc1nccs1)C(C)C,–,–,9.00,137,> 100,5.77
CC(C)[C@H](NC(=O)N(C)CCc1ccccn1)C(=O)N[C@@H](Cc1ccccc1)[C@@H](O)[C@@H](O)[C@H](Cc1ccccc1)NC(=O)[C@H](NC(=O)N(C)CCc1ccccn1)C(C)C,–,–,7.66,355,> 100,4.89

# Reference: ChEMBL document CHEMBL1126582, “Symmetry-based inhibitors of HIV protease. Structure-activity studies of acylated 2,4-diamino-1,5-diphenyl-3-hydroxypentane and 2,5-diamino-1,6-diphenylhexane-3,4-diol” (J Med Chem, 1993)
